Screens (PubChem BioAssay)
T cruzi repl = T. cruzi replication inhibition; AID 1885; T. cruzi beta-gal in NIH3T3, luminescence, 90 h; inhibition, % (no concentration beside the values); hit rate 1.4% among 300,000;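 active = mean inhibition across valid replicates above about 55%, limit read from the data; inconclusive = mean below that limit but half or more replicates reach it; inactive = mean below it, under half of replicates reach it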;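 note: signal also drops with host cell toxicity which is not excluded here; 0% = plate median of DMSO wells and 100% = zero luminescence signal; higher percent means less beta-gal luminescence so fewer parasites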
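Test system: β-gal T. cruzi (Tulahuen C4) inside NIH/3T3 cells / Quantity: 5,000 cells/well / Measured by: luminescence from GalScreen with 0.05% NP40, read after 60 min / Medium: DMEM plus 2% FBS / Measure: parasite load inhibition, % / Reagent: Tulahuen C4 trypomastigotes, 5000/well / Schedule: co-culture of at least 90 h after 3 h attachment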
A1 inh = inhibitors of the anti-apoptotic protein A1, read as caspase activation | MEF A1-2A-BIM cells, Caspase-Glo 3/7 luminescence, 3 h; percent of clofoctol response, vehicle zero | caspase activation, % (concentration not given with the values) | hit rate 0.066% among 330,000 | AID 2462;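 active = over half of replicate activation scores above 10%, or exactly half above 10 with the replicate mean above 10; inconclusive = replicate mean below 10 yet half the replicates above 10; inactive = over half of replicates below 10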
KLF5 inhibitor = suppresses KLF5 promoter-driven expression | inhibition, % at 5 µM | DLD-1 KLF5 promoter-luciferase reporter, luminescence | AID 1700 | hit rate 0.23% among 290,000;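 active = inhibition above a per-plate limit of that plate's mean compound inhibition plus 3 SD, cut at about 60% in these data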;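 note: 0% = DMSO wells and 100% = LY294002 at 200 µM; higher means less KLF5 promoter-driven luciferase light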
HIF act = HIF pathway transcriptional activation. hit rate 0.32% among 300,000. AID 1910. U2OS HRE-luciferase reporter, luminescence; normalized: DMSO 0%, desferrioxamine 100%. activation, % at 7.5 µM (by protocol);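 active = mean activation of at least 10% of the iron chelator positive control signal, with at least half of replicates also reaching 10%; inconclusive = mean and replicate majority disagree about reaching 10%; inactive = mean and most replicates under 10%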
Beta cell apopt = blocks beta cell apoptosis. hit rate 0.8% among 300,000. INS-1E cytokine-induced death, ATP luminescence, 48 h; percent of positive-control rescue, neutral wells zero. protection from apoptosis, % (no concentration beside the values). AID 435005;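 active = Every replicate reaches about 75%, or at least half do and their mean reaches it too, limit read from the data; inconclusive = At least half of replicates reach the limit but their mean does not; inactive = Under half of replicates reach the limit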;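 note: 0% = cytokine-treated negative control wells and 100% = positive control rescue; higher means more ATP so stronger rescue from cytokine killing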
The depositor's hits bear a star; u = inconclusive; x = no result given. A selection: hits, their analogues and other compounds. The true share with any hit is near 2.3%.

SMILES	T cruzi repl	A1 inh	KLF5 inhibitor	HIF act	Beta cell apopt
CN1CCN(CCOc2ccc(-c3ccccc3)cc2)CC1	43	0	-32	-22	4
COc1ccccc1/C=C/c1ccc2cccc(O)c2n1	56*	-3	-38	4	18
CC1(C)Cc2c(C#N)c(SCCO)nc(N3CCOCC3)c2CO1	7	1	-12	0	-3
CCCCNC(=O)CCc1c(C)nc2c(c(C)nn2-c2ccccc2)c1C	55*	0	3	0	0
CCOC(=O)c1c(C)nc2cc(C)ccn12	2	0	-17	14*	-7
O=C(COC(=O)c1ccc2ncsc2c1)Nc1ccccc1Cl	x	0	x	x	-10
Cc1cccc(NC(=O)c2ccc([N+](=O)[O-])s2)n1	65*	-1	-9	1	11
O=C(Nc1ccccc1N1CCN(C(=O)c2ccc(Cl)cc2)CC1)c1cccc([N+](=O)[O-])c1	55*	2	-6	-1	17
Fc1ccccc1CNc1ncnc2sccc12	-38	0	4	0	53
COc1ccc(Br)cc1/C=N/NC(=O)c1cc(Br)ccc1O	-23	1	-6	0	-5
COc1ccccc1CN(C)C(=O)c1ccccc1Sc1ccccc1C#N	33	0	-10	-1	-6
O=C1OC(CC(=O)N(Cc2nnc(-c3ccc(Cl)cc3)o2)C2CC2)c2ccccc21 (centres undefined)	x	0	x	x	-1
Cc1ccc(N=c2oc3cc(O)ccc3cc2C(N)=O)cc1	60*	1	-65	3	4
CN(C)CCCN(C(=O)COc1ccc(Cl)cc1)c1nc2c(F)cccc2s1	80*	-1	-19	0	-2
Cc1ccccc1N1C(=O)C2CCCN2C1=S (centres undefined)	x	1	x	x	-1
Cc1cc(OCC(=O)Nc2nccs2)c2c(C)cc(=O)oc2c1	-23	0	-5	-1	0
CC(NCc1cc(Br)ccc1OCC(=O)NCc1ccccc1)c1ccccc1 (centres undefined)	60*	0	-1	-2	4
c1ccc(C(c2ccccc2)c2noc(CN3CCC(c4ccncc4)CC3)n2)cc1	61*	1	-36	0	-8
COc1cc(SC#N)ccc1N=Cc1c(C)[nH]n(-c2ccc(Cl)cc2)c1=O	21	-1	-21	0	70
O=C(Nc1nc(-c2ccco2)c(-c2ccco2)s1)c1c(F)cccc1Cl	x	u	x	x	0
O=C(O)c1ccc(CSc2nc3ccccc3c(=O)n2-c2ccccc2)cc1	1	1	-20	1	2
CCOc1ccc(C(=O)N/N=C(\c2ccccc2)c2ccccn2)cc1	54	0	19	-17	97*
CCN1C(=C(C#N)C#N)C=Cc2cc(C)ccc21	11	0	6	0	0
CCOc1ccc(NC(=O)CC2C(=O)N(C)C(=S)N2CCCc2ccccc2)cc1 (centres undefined)	55*	1	-4	0	2
Cc1ccc(/C=N/NC(=O)C2CC(=O)N(c3ccccc3)C2)s1 (centres undefined)	1	-1	11	1	-5
SMILES	T cruzi repl	A1 inh	KLF5 inhibitor	HIF act	Beta cell apopt
C(/CCc1ccccc1)=N\Nc1nc2ccccc2[nH]1	2	-1	-75	u	88*
CN(CC(=O)Nc1cccc(F)c1)C(=O)c1ccccc1OCC(=O)Nc1cccc(C(F)(F)F)c1	61*	-1	x	0	8
CC(=O)N1c2ccc(S(=O)(=O)N3CCC(C(=O)Nc4ccc(C)cn4)CC3)cc2CC1C (centres undefined)	3	-1	6	0	5
CCOC(=O)c1cc(-c2ccc(F)cc2)n(CCC(=O)NC2CCN(Cc3ccccc3)CC2)c1C	78*	0	3	0	5
Clc1cccc(OCCN2CCNCC2)c1	58*	1	-18	0	-2
Cc1ccc2c(Cn3ccnc3)cc(=O)oc2c1C	1	0	-19	-10	0
O=C(Nc1ccncc1)Nc1cccc(Cl)c1Cl	66*	1	-40	0	11
O=C(NCCC(=O)N1CCC2(CC1)NCCc1[nH]cnc12)c1ccc(Br)cc1	5	-1	-21	0	-10
O=C(N/N=C/c1cccnc1)c1cccc(Cl)c1	-11	-1	-64	-3	6
COc1ccc(CN2CCC(=O)N(CCO)CC2)cc1OC	-34	0	-6	0	-9
O=C(COc1ccccc1Cl)Nc1ccc(N2CCN(C(=O)c3ccccc3)CC2)cc1	27	-1	15	2	x
C[C@H]1[C@H](NC(=O)C(=NOC(C)(C)C(=O)O)c2csc(N)n2)C(=O)N1S(=O)(=O)O	x	1	x	x	-6
Cc1cc(NC(=O)c2cc([N+](=O)[O-])cc([N+](=O)[O-])c2)no1	55*	0	5	0	20
CC(C)(C)c1ccc(S(=O)(=O)N2CCC(c3nc4ccc(Cl)cc4[nH]3)CC2)cc1	55*	-1	-18	0	x
CC1CCC(C(C)C)C(OC(=O)COC(=O)c2ccc(N)cc2)C1 (centres undefined)	-8	0	-38	0	7
CCc1ccccc1OCC(=O)Nc1nc(-c2cccnc2)cs1	78*	0	13	0	2
COc1ccc(S(=O)(=O)N2CCOC2CNC(=O)C(=O)NCc2ccc3c(c2)OCO3)cc1OC (centres undefined)	8	1	-2	219*	1
Cc1cc(/C=N/n2cnnc2)c(C)n1-c1ccc(OCc2ccccc2F)cc1	38	0	-135	1	122*
Clc1cccc(Nc2nc(-c3cccnc3)cs2)c1	59*	-1	3	4	3
COc1ccc(-n2cc(-c3ccc(OC(F)F)cc3)[n+]3c2CCCCC3)cc1	59*	0	6	0	103*
CCOC(=O)C1=C(COC(=O)Cc2c(F)cccc2Cl)NC(=O)NC1C (centres undefined)	x	1	x	x	-5
CC[N+]1=C(C)C(C)(C)c2cc(C)ccc21	57*	-1	-79	3	101*
N#C/C(=C/c1ccc(N2CCCCC2)o1)c1cccc(F)c1	56*	1	4	3	x
O=S1(=O)N(Cc2ccccc2F)CCCN1Cc1c(F)cccc1Cl	34	1	-14	3	-6
CN(CC(=O)NCC1CCCCC1)CC(=O)Nc1ccc(F)cc1	x	0	x	x	-4
COc1ccc(Cn2c(SCc3ccc(C)cc3)nc3cc(OC)c(OC)cc3c2=N)cc1Cl	43	3	-21	-7	110*
O=C(CCl)Nc1cc(-c2ccccc2)nn1-c1ccccc1	13	0	-19	-2	-9
